Calls of active or inactive are those of the source. No cut-off for these calls is given here.
Key:
[1] = biological target: Cytochrome P450 2D6 (Homo sapiens, UniProt P10635); assay: Inhibition of CYP2D6 in human liver microsomes using bufuralol as substrate pretreated for 5 mins followed by NADPH addition and measured after 10 mins by LC-MS analysis; assay type: ADME
[2] = Inhibition of PI3K in human PC3 cells assessed as reduction in AKT phosphorylation at Ser473 measured after 2 hrs by fluorescence assay; assay type: cell-based; conditions: PC-3, 2 h
[3] = biological target: PI3-kinase p110-alpha/p85-alpha (Homo sapiens, UniProt P42336); assay: Inhibition of recombinant human full length N-terminal His-tagged p110alpha/p85alpha expressed in baculovirus expression system using PIP2 as substrate measured after 1 hr by Alexa633 Tracer-based fluorescence polarization assay
Sequence of PI3-kinase p110-alpha/p85-alpha (Homo sapiens, UniProt P42336) (P27986 whole entry): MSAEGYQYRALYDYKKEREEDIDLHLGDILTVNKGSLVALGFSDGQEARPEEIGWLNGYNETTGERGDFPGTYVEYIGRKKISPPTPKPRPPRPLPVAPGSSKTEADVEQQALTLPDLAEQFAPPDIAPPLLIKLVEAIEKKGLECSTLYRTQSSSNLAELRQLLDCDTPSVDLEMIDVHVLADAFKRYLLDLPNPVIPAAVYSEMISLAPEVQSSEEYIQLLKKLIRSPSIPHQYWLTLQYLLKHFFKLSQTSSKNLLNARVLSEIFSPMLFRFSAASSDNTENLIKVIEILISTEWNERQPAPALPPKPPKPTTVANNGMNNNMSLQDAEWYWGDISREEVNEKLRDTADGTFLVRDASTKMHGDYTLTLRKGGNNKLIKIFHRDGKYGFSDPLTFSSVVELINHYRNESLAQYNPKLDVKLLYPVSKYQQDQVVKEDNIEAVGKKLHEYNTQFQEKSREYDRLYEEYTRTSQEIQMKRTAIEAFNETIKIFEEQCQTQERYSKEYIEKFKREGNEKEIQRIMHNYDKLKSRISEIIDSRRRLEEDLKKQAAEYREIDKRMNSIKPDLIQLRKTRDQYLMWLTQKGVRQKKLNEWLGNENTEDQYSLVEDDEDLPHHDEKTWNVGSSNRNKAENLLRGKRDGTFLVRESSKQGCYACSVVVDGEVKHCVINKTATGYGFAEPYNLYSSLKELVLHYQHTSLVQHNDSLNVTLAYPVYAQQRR
Sequence of PI3-kinase p110-alpha/p85-alpha (Homo sapiens, UniProt P42336) (P42336 whole entry): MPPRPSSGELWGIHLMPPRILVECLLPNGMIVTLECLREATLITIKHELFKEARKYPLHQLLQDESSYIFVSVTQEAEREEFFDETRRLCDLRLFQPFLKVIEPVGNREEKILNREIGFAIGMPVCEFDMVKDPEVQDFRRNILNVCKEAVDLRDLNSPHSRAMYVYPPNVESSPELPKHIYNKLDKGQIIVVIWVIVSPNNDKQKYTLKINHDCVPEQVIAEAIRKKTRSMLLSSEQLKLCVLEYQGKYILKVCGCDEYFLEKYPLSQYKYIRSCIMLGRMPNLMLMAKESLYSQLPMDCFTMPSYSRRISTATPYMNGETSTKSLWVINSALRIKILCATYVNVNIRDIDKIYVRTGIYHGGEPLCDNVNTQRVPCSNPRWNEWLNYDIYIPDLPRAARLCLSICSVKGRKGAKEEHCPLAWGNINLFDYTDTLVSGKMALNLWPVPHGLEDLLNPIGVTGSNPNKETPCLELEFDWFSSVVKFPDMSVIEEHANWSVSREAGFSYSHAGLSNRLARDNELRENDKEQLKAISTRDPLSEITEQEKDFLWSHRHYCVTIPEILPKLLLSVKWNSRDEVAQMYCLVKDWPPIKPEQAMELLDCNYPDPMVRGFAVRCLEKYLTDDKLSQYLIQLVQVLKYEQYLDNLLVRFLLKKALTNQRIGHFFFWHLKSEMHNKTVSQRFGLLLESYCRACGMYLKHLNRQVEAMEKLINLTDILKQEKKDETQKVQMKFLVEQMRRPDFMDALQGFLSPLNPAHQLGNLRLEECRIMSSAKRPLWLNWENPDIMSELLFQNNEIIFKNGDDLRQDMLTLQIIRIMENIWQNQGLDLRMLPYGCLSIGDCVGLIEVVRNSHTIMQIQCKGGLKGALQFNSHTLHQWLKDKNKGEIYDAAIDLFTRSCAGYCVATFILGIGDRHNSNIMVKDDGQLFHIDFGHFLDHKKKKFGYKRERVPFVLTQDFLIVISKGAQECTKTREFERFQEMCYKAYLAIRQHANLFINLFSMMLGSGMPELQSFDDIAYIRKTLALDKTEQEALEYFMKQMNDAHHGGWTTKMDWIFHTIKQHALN
Summary of the method: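 PI3Kα enzyme inhibition; IC50 is the mean of duplicate measurements.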

[4] = biological target: Phosphatidylinositol 4,5-bisphosphate 3-kinase catalytic subunit alpha isoform (Homo sapiens, UniProt P42336, H1047R); assay: Inhibition of p110alpha H1047R mutant (unknown origin)
Sequence of Phosphatidylinositol 4,5-bisphosphate 3-kinase catalytic subunit alpha isoform (P42336 whole entry H1047R, canonical isoform): as the sequence (P42336 whole entry) above, with H1047R counted along it

[5] = biological target: Serine/threonine-protein kinase ATR (Homo sapiens) (UniProt Q13535); assay: Inhibition of ATR in human HT-29 cells assessed as reduction in camptothecin-induced Chk1 phosphorylation at Ser345 residue at 10 uM pretreated for 1 hr followed by camptothecin addition; assay type: cell-based
Summary of the method: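 HT-29 cells were pretreated with compound for 1 h, then exposed to camptothecin to induce DNA damage. ATR activity was read as phosphorylation of its substrate Chk1, with total Chk1 and β-actin as internal controls. […] served as reference inhibitor.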

[6] = Tmax in CD1 mouse at 10 mg/kg, po administered via gavage by LC-MS/MS analysis; assay type: ADME, organism-based; conditions: in vivo
[7] = biological target: PI3-kinase p110-alpha/p85-alpha (Homo sapiens, UniProt P42336, E542K); assay: Inhibition of recombinant human His-tagged p85alpha/p110alpha E542K mutant expressed in insect cells
Sequence of PI3-kinase p110-alpha/p85-alpha (Homo sapiens, UniProt P42336, E542K) (P42336 whole entry E542K, looked up): as the sequence (P42336 whole entry) above, with E542K counted along it

[8] = biological target: Cytochrome P450 2C19 (Homo sapiens, UniProt P33261); assay: Inhibition of CYP2C19 in human liver microsomes using S-Mephenytoin as substrate pretreated for 5 mins followed by NADPH addition and measured after 45 mins by LC-MS analysis; assay type: ADME
Sequence of Cytochrome P450 2C19 (P33261 whole entry): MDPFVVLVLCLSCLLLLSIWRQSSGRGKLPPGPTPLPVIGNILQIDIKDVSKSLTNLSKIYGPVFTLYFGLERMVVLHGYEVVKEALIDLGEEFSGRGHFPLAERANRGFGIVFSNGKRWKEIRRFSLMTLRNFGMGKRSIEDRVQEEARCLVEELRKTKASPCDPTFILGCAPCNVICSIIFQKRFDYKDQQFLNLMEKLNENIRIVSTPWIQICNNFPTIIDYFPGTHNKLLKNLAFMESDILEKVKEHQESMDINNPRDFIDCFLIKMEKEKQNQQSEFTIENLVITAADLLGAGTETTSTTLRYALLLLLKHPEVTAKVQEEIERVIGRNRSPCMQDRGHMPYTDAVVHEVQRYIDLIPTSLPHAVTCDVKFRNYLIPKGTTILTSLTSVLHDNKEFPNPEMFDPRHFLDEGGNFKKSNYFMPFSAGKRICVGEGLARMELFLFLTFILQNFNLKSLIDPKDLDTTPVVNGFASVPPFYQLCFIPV

Sequence of Cytochrome P450 2D6 (P10635 whole entry): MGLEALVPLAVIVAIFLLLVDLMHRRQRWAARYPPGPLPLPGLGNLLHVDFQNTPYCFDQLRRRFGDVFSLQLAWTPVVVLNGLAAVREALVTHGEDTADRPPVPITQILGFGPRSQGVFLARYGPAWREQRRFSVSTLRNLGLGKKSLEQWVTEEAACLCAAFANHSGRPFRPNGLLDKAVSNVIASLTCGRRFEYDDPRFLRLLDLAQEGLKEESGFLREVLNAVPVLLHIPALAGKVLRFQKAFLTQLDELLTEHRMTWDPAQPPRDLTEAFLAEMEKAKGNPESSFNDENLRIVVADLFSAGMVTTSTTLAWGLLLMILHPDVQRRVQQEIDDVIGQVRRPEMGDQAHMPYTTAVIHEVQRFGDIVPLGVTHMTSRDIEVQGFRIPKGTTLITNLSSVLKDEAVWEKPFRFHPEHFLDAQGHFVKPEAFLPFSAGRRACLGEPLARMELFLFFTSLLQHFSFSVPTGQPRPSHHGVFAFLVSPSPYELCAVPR

C[C@H]1COCCN1c1nc(-c2cnc(N)cc2F)cc(C2(S(C)(=O)=O)CC2)n1
IC50 [1]: > 10000 nM
IC50 [2]: 196 nM
IC50 [3]: 10 to 20 nM
IC50 [4]: 15 nM
inhibition [5]: Active
Tmax [6]: 15 min
IC50 [7]: 11 nM
IC50 [8]: > 10000 nM

From ChEMBL document CHEMBL4196123, “Discovery of an Orally Bioavailable Dual PI3K/mTOR Inhibitor Based on Sulfonyl-Substituted Morpholinopyrimidines” (ACS Med Chem Lett, 2018)
